Assay [1] relates to Rattus norvegicus. Put plainly: In vivo inhibition of Rat lung edema following i.t. administration. The following applies: inhaled or nasal. The assay is classed as functional.
The subject of assay [2] is Rattus norvegicus. Kind of assay: In vivo suppression of thymus weight by 30% following i.t. administration. The format is functional. The following applies: inhaled or nasal. Put shortly:
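Male Sprague-Dawley rats (~350 g, six per group) dosed intratracheally under halothane anesthesia at 0 and 24 h. Vehicle: 1% carboxymethyl cellulose/0.2% Tween 80 suspension, sonicated. First dose given with saline, second with Sephadex G200 (final 5 mg/mL). Rats killed at 48 h; lungs and thymus weighed. Doses reducing Sephadex-induced edema and thymus weight by 30% calculated.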

The test system of the next assay is H35. Kind of assay: Induction of tyrosine aminotransferase activity in cultured rat liver H4IIE cells. The assay is classed as functional. The conditions noted are these: read-out: ED50 (the source's name). Put shortly:
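Confluent H4IIE rat hepatoma cells (4-day culture) incubated overnight with steroid at 0-100 nM, in triplicate wells. Lysate equilibrated at 37 °C with α-ketoglutarate and pyridoxal phosphate in phosphate buffer, pH 7.3.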

Assay [3] deals with Rattus norvegicus. Put plainly: Selectivity ratio of Topical vs Systemic routes of administration. The assay is classed as functional. Put shortly:
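Male Sprague-Dawley rats (about 350 g, six per group) received the steroid intratracheally under halothane. It was suspended in 1% carboxymethyl cellulose/0.2% Tween 80 and given at 0 h with saline and at 24 h with Sephadex G200 (final 5 mg/mL). At 48 h, lungs and thymus were weighed. The ratio compares doses giving 30% reduction of lung edema and of thymus weight in the same animals.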

A further assay has as its target T1, Glucocorticoid receptor (Rattus norvegicus, UniProt P06536).
T1 sequence (P06536 whole entry): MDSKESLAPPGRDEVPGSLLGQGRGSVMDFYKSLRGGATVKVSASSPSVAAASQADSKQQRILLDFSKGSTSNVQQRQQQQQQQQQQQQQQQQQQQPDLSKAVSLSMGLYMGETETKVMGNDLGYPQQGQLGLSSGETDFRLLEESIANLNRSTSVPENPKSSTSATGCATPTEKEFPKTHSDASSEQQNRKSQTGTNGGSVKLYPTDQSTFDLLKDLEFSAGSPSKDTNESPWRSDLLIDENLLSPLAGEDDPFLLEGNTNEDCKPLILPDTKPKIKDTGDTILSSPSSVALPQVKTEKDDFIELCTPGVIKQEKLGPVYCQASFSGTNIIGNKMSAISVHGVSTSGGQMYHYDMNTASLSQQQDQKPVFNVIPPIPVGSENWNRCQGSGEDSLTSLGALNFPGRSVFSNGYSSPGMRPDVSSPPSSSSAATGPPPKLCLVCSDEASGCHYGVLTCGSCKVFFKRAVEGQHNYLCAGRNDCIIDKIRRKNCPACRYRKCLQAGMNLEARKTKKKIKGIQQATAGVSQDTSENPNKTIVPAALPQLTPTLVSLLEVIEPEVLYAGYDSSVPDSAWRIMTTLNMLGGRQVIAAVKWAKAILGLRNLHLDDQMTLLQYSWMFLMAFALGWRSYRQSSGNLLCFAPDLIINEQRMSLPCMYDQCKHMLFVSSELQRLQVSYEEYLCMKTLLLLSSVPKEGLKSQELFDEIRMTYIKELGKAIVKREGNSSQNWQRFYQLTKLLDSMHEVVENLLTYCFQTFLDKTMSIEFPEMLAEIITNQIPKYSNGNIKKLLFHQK
Put plainly: Steroid binding against the rat thymus glucocorticoid receptor.

In assay [4] the test system is Rattus norvegicus. Put plainly: Selectivity ratio of Topical vs Systemic routes of administration. The assay is classed as functional. Put shortly: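 Male Sprague-Dawley rats (about 350 g, six per group) were dosed intratracheally under halothane at 0 and 24 h, as a sonicated suspension in 1% carboxymethyl cellulose/0.2% Tween 80. The first dose was given with saline, the second with Sephadex G200 (final 5 mg/mL). Lungs and thymus were weighed at 48 h. The ratio compares doses reducing edema and thymus weight by 30%, both measured in the same animals.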

As a reminder, the ED50 is the dose at which the effect has come halfway, by size or by number of responders. A low value points to greater potency. The term IC50 denotes the concentration needed to halve the response being measured. Lower therefore signals greater potency.

`CC=C[C@@H]1O[C@@H]2C[C@H]3[C@@H]4CCC5=CC(=O)C=C[C@]5(C)[C@@]4(F)[C@@H](O)C[C@]3(C)[C@]2(SC)O1`: the ED50 in the assay on Rattus norvegicus [1] was more than 3 mg/kg; with Rattus norvegicus [2], 1.1 mg/kg. Besides, the EC50 in the assay on H35 turned out to be 1.1 nM. Besides, in the assay with Rattus norvegicus [3], the Selectivity is on record as more than 2.73. The molecule further returned an IC50 at Glucocorticoid receptor of 1.8 nM.

Turning to `CCS[C@]1(SC)CC[C@H]2[C@@H]3CCC4=CC(=O)C=C[C@]4(C)[C@@]3(F)[C@@H](O)C[C@@]21C`, the ED50 in the assay on Rattus norvegicus [1] came out at 2.1 mg/kg; in the assay with Rattus norvegicus [2] it was 1.1 mg/kg. Besides, the EC50 in the assay on H35 turned out to be 2 nM. In addition, the Selectivity with Rattus norvegicus [3] is 1.91. The IC50 on Glucocorticoid receptor is 2.3 nM.

For the molecule `CCC[C@@H]1O[C@@H]2CC3C4C[C@H](F)C5=CC(=O)C=C[C@]5(C)[C@@]4(F)[C@@H](O)C[C@]3(C)[C@]2(SCF)O1` (stereo partly drawn), the figures for the ED50 with Rattus norvegicus [1] and with Rattus norvegicus [2] were 0.3 mg/kg and 4.6 mg/kg, respectively. Further, the EC50 in the assay with H35 was 0.3 nM. For the same molecule, in the assay with Rattus norvegicus [3], the Selectivity amounted to 0.065. In addition, on Glucocorticoid receptor, the IC50 was 2.2 nM.

For `CC1(C)O[C@@H]2CC3C4CCC5=CC(=O)C=C[C@]5(C)[C@@]4(F)[C@@H](O)C[C@]3(C)[C@]2(Sc2ccccn2)O1` (stereo partly drawn), the ED50 in the assay on Rattus norvegicus [1] and in the assay with Rattus norvegicus [2] was more than 3 mg/kg throughout. For the same molecule, the EC50 in the assay on H35 is 50 nM. The molecule also gave a 50% inhibitory concentration (IC50) on Glucocorticoid receptor of 22 nM.

In the case of `CS[C@@]12OC(C)(C)O[C@@H]1CC1C3CCC4=CC(=O)C=C[C@]4(C)[C@@]3(F)[C@@H](O)C[C@@]12C` (stereo partly drawn), the ED50 with Rattus norvegicus [1] worked out at 0.3 mg/kg; in the assay with Rattus norvegicus [2], 0.9 mg/kg. Moreover, the EC50 in the assay on H35 came to 0.2 nM. For the same molecule, the Selectivity in the assay with Rattus norvegicus [3] came to 0.33. The molecule also returned a half-maximal inhibitory concentration (IC50) on Glucocorticoid receptor of 1.6 nM.

`CCC[C@@H]1O[C@@H]2CC3C4CCC5=CC(=O)C=C[C@]5(C)[C@@]4(F)[C@@H](O)C[C@]3(C)[C@]2(SC)O1` (stereo partly drawn): the ED50 is more than 1 mg/kg with Rattus norvegicus [1] and 1.8 mg/kg in the assay with Rattus norvegicus [2]. The EC50 with H35 came out at 1.7 nM. Also, the Selectivity in the assay with Rattus norvegicus [3] was more than 0.56. On Glucocorticoid receptor, this molecule registered an IC50 of 1.7 nM.

As for `CCCC1O[C@@H]2C[C@H]3[C@@H]4CCC5=CC(=O)C=C[C@]5(C)[C@H]4[C@@H](O)C[C@]3(C)[C@]2(C(=O)CO)O1` (stereo partly drawn) [BUDESONIDE], the ED50 with Rattus norvegicus [1] stood at 0.39 mg/kg; with Rattus norvegicus [2], 0.96 mg/kg. The EC50 in the assay on H35 was 0.2 nM. In addition, the Selectivity in the assay on Rattus norvegicus [3] amounted to 0.4. At Glucocorticoid receptor, this molecule yielded an IC50 of 2.9 nM.

For the molecule `CCC[C@@H]1O[C@@H]2CC3C4CCC5=CC(=O)C=C[C@]5(C)[C@@]4(F)[C@@H](O)C[C@]3(C)[C@]2(SCF)O1` (stereo partly drawn), the ED50 is more than 3 mg/kg in the assay on Rattus norvegicus [1] and 4 mg/kg in the assay on Rattus norvegicus [2]. The EC50 in the assay on H35 amounted to 1.2 nM. Further, in the assay on Rattus norvegicus [3], the Selectivity is recorded as more than 0.75. On Glucocorticoid receptor, this molecule had an IC50 of 3.3 nM.

Regarding `CC1(C)O[C@@H]2C[C@H]3[C@@H]4CCC5=CC(=O)C=C[C@]5(C)[C@@]4(F)[C@@H](O)C[C@]3(C)[C@]2(S(C)(=O)=O)O1`, the ED50 with Rattus norvegicus [1] was 2.2 mg/kg; in the assay with Rattus norvegicus [2], 1.4 mg/kg. Also, in the assay on H35, the EC50 worked out at 13 nM. Further, the Selectivity with Rattus norvegicus [3] is on record as 1.57. Besides, the IC50 on Glucocorticoid receptor stood at 5.3 nM.

With `CCC[C@@H]1O[C@@H]2CC3C4CCC5=CC(=O)C=C[C@]5(C)[C@@]4(F)[C@@H](O)C[C@]3(C)[C@]2(Sc2ccccn2)O1` (stereo partly drawn), the ED50 in the assay with Rattus norvegicus [1] and in the assay with Rattus norvegicus [2] was more than 3 mg/kg throughout. In the assay with H35, the EC50 was more than 100 nM. The molecule further had an IC50 at Glucocorticoid receptor of 12 nM.

Consider `CCC[C@@H]1O[C@@H]2CC3C4CCC5=CC(=O)CC[C@]5(C)[C@@]4(F)[C@@H](O)C[C@]3(C)[C@]2(SC)O1` (stereo partly drawn), for which the values for the ED50 in the assay on Rattus norvegicus [1] and with Rattus norvegicus [2] were 3.6 mg/kg and 5.2 mg/kg, respectively. Besides, the EC50 in the assay with H35 was 0.7 nM.

`CCC[C@@H]1O[C@@H]2CC3C4CCC5=CC(=O)C=C[C@]5(C)[C@@]4(F)[C@@H](O)C[C@]3(C)[C@]2([S+](C)[O-])O1` (stereo partly drawn): the values for the ED50 with Rattus norvegicus [1] and in the assay with Rattus norvegicus [2] were more than 3 mg/kg and 3 mg/kg, respectively. Moreover, the Selectivity with Rattus norvegicus [4] is recorded as more than 1. Besides, the EC50 with H35 was found to be 23 nM. The molecule further showed an IC50 at Glucocorticoid receptor of 3.2 nM.

As to `CCC[C@@H]1O[C@@H]2CC3C4C[C@H](F)C5=CC(=O)C=C[C@]5(C)[C@@]4(F)[C@@H](O)C[C@]3(C)[C@]2(SC)O1` (stereo partly drawn), the ED50 in the assay with Rattus norvegicus [1] was 0.11 mg/kg; in the assay with Rattus norvegicus [2] it was 0.54 mg/kg. Besides, the EC50 in the assay on H35 turned out to be 0.4 nM. Also, in the assay with Rattus norvegicus [3], the Selectivity stood at 0.2. The IC50 on Glucocorticoid receptor turned out to be 2.4 nM.

Regarding `CCC[C@@H]1O[C@@H]2CC3C4CCC5=CC(=O)C=C[C@]5(C)[C@@]4(F)[C@@H](O)C[C@]3(C)[C@]2(SC(C)C)O1` (stereo partly drawn), the ED50 with Rattus norvegicus [1] and in the assay on Rattus norvegicus [2] was more than 3 mg/kg in each case. For the same molecule, the EC50 in the assay with H35 is 7 nM. Moreover, the IC50 at Glucocorticoid receptor came out at 5.5 nM.

`CCC[C@@H]1O[C@@H]2CC3C4C[C@H](F)C5=CC(=O)CC[C@]5(C)[C@@]4(F)[C@@H](O)C[C@]3(C)[C@]2(SC)O1` (stereo partly drawn): the ED50 in the assay with Rattus norvegicus [1] was determined as 0.06 mg/kg; in the assay with Rattus norvegicus [2], 1 mg/kg. The EC50 with H35 is 0.3 nM. The Selectivity with Rattus norvegicus [3] came out at 0.06. Also, at Glucocorticoid receptor, the IC50 came to 2.2 nM.

For the molecule `CS[C@@]12OC(C)(C)O[C@@H]1CC1C3C[C@H](F)C4=CC(=O)C=C[C@]4(C)[C@@]3(F)[C@@H](O)C[C@@]12C` (stereo partly drawn), the values for the ED50 in the assay on Rattus norvegicus [1] and in the assay on Rattus norvegicus [2] were 1.3 mg/kg and 3.2 mg/kg, respectively. Besides, the EC50 in the assay with H35 turned out to be 0.2 nM. The Selectivity in the assay with Rattus norvegicus [3] is on record as 0.4. The IC50 at Glucocorticoid receptor was 2.2 nM.

Regarding `CCC[C@@H]1O[C@@H]2CC3C4CCC5=CC(=O)C=C[C@]5(C)[C@@]4(F)[C@@H](O)C[C@]3(C)[C@]2(SCC)O1` (stereo partly drawn), the 50% effective dose (ED50) is more than 3 mg/kg with Rattus norvegicus [1] and 7 mg/kg in the assay with Rattus norvegicus [2]. Moreover, in the assay with H35, the EC50 was 1.5 nM. In addition, the Selectivity in the assay on Rattus norvegicus [3] was more than 0.43. Moreover, the IC50 at Glucocorticoid receptor amounted to 3.3 nM.

As for `CC1(C)O[C@@H]2C[C@H]3[C@@H]4C[C@H](F)C5=CC(=O)C=C[C@]5(C)[C@@]4(F)[C@@H](O)C[C@]3(C)[C@]2(SCF)O1`, the ED50 in the assay on Rattus norvegicus [1] came out at 0.07 mg/kg; with Rattus norvegicus [2] it was 1.9 mg/kg. The EC50 in the assay on H35 was determined as 1 nM. In the assay on Rattus norvegicus [3], the Selectivity amounted to 0.037. At Glucocorticoid receptor, this molecule had an IC50 of 4.3 nM.

`CCC(=O)O[C@]1(C(=O)SCF)C(C)C[C@H]2[C@@H]3C[C@H](F)C4=CC(=O)C=C[C@]4(C)[C@@]3(F)[C@@H](O)C[C@@]21C` (single isomer, unassigned) [FLUTICASONE PROPIONATE]: the ED50 was found to be 0.05 mg/kg with Rattus norvegicus [1] and 0.47 mg/kg in the assay on Rattus norvegicus [2]. Moreover, the EC50 with H35 worked out at 0.1 nM.

(Values after ChEMBL document CHEMBL1129589, “Anti-inflammatory 17beta-thioalkyl-16alpha,17alpha-ketal and -acetal androstanes: a new class of airway selective steroids for the treatment of asthma” (J Med Chem, 1996).)
